Hits are enriched below; roughly 1.9% of the tested compounds scored in any of these assays.
PP5 primary: inhibitors of human protein phosphatase 5 (PP5). P53041. purified PP5c, OMFP substrate fluorescence. inhibition, % at 6.7 µM. 320,000 compounds, 0.18% hits. AID 1987;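 active means inhibition above the campaign's mean inhibition across all tested compounds plus 3 SD, cut at about 9.5% in these data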;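 further: 0% = DMSO only and 100% = 100 µM cantharidin control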
Target sequence (P53041 whole entry, looked up): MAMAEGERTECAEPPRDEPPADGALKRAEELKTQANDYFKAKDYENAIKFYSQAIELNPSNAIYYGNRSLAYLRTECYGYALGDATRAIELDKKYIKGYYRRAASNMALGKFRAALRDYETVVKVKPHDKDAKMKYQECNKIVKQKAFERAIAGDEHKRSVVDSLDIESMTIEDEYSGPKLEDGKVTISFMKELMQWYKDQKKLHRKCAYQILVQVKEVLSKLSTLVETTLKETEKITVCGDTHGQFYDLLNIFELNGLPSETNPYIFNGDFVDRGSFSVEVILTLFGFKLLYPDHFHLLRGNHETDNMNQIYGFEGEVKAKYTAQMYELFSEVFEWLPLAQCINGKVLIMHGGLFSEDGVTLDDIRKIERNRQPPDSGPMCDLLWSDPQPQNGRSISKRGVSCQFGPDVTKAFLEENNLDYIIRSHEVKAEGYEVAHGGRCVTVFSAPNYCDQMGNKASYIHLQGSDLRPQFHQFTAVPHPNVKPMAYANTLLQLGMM
HIF act: HIF pathway transcriptional activation; U2OS HRE-luciferase reporter, luminescence; normalized: DMSO 0%, desferrioxamine 100%; activation, % at 7.5 µM (by protocol); 300,000 compounds, 0.32% hits; AID 1910;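 active means mean activation of at least 10% of the iron chelator positive control signal, with at least half of replicates also reaching 10%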
NS3 helicase inh: blocks Hepatitis C virus NS3 helicase unwinding; AID 1800; inhibition, % at 10.9 µM; NS3 helicase DNA unwinding, Cy5 molecular beacon fluorescence; 290,000 compounds, 0.56% hits;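 active means inhibition above the mean of all tested compounds plus 3 SD, set per campaign, cut at about 35% in these data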;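 further: 0% = DMSO wells and 100% = thioflavine S control wells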
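Control set: DMSO versus 110 µM thioflavine S; Material: NS3 helicase fragment of HCV; Measured by: Cy5 fluorescence at 0 and 60 min, beacon hairpin quenching; Read-out basis: percent inhibition from t60/t0 fluorescence ratio; Times: reaction time 60 min, 25 °C; Repeats: single replicate; Compound dosing: single dose, 10.9 µM nominal final, DMSO 0.8% final.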
PP1 inh: counter-screen for PP5 inhibitors: inhibitors of human PP1-alpha. 320,000 compounds, 0.9% hits. P62136. purified PP1alpha, OMFP fluorescence. inhibition, % at 6.7 µM. AID 2235;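 active means inhibition above the mean inhibition of all tested compounds plus 3 SD, computed separately for each screening campaign, cut at about 15% in these data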
DNA FID counter: fluorescent intercalator displacement, NS3 helicase counter-screen; DNA fluorescent intercalator displacement, fluorescence; inhibition, % at 7.9 µM; AID 1845; 290,000 compounds, 0.17% hits; in the data active means inhibition above about 37%;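 further: 0% = vehicle and 100% = reference compound; higher means more ethidium bromide displaced from hairpin DNA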
PP1 confirm: confirmation of human PP1 phosphatase inhibitors; purified PP1alpha, OMFP substrate fluorescence; 1,900 compounds, 52% hits; inhibition, % at 6.7 µM; shares compounds with PP1 inh; AID 2358;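 active means mean PP1 inhibition above a set limit taken from the earlier primary screen, cut at about 15% in these data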
PP5 inh counter: inhibits human PP5 phosphatase in PP1 counter-screen. 1,900 compounds, 4% hits. shares compounds with PP1 inh. AID 2360. inhibition, % at 6.7 µM. purified PP5c, OMFP fluorescence;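 active means mean PP5 inhibition over triplicate wells above about 9.5% taken from the earlier PP1 screen, limit read from the data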
The depositor's hits bear a star; . = no result shown.

SMILES | PP5 primary | HIF act | NS3 helicase inh | PP1 inh | DNA FID counter | PP1 confirm | PP5 inh counter
COc1cc(NC(=O)c2sc3ncn(CC(=O)N4CCC(C)CC4)c(=O)c3c2C)cc(OC)c1OC | 1.2 | 0.1 | -5.6 | 8.6 | -68.3 | . | .
O=C(/C=C/c1ccc2c(c1)OCO2)NC1CCCC1 | 1.3 | -9.5 | 1.8 | 1.2 | -5.1 | . | .
COc1ccc(CCN2CC(C(=O)NCCCn3nc(C)cc3C)CCC2=O)cc1 (stereo not given) | 1.9 | -0.3 | -7.4 | -11.1 | -34.5 | . | .
Cc1ccc(NC(=O)C2C3C=CC4(O3)C2C(=O)N(CCCN2CCCC(C)C2)C4C(=O)NC2CCCCC2)cc1 (stereo not given) | 3.2 | -0.1 | -11.2 | -1.0 | 3.5 | . | .
COc1cccc(CCNC(=O)c2cc(COc3c(F)cccc3F)on2)c1 | 2.6 | 0.6 | -10.1 | 1.0 | -51.2 | . | .
O=[N+]([O-])c1cc(/C=N/Nc2nc3ccccc3[nH]2)c(O)cc1O | 0.9 | 4.2 | 21.0 | 17.8* | 0.2 | 31.2* | 0.3
Cc1sc2nc(CSc3ccc([N+](=O)[O-])c(C(F)(F)F)c3)[nH]c(=O)c2c1C | 1.1 | -0.2 | 11.0 | 27.4* | -2.0 | 8.7 | -2.4
COc1cccc(-n2c(SCC(=O)Nc3ccc4c(c3)CCC4)nc3ccccc3c2=O)c1 | 1.2 | -0.5 | -1.6 | 18.9* | -9.2 | 3.7 | 1.2
Cn1cc(C(=O)N2CCN(C(=O)c3ccco3)CC2)c2c3ccccc3n(C)c2c1=O | 4.4 | 0.0 | 0.5 | -2.6 | -21.7 | . | .
COc1ccccc1NC(=O)c1c(Nc2ccccc2F)sc(C(=O)Nc2cccc(Cl)c2)c1N | 0.4 | -0.3 | 1.2 | 22.1* | -2.0 | 2.5 | 1.9
CCn1ccnc1CN(C)Cc1c(C(=O)N2CCCCCCC2)nc2ccc(Cl)cn12 | -1.2 | -0.8 | 2.3 | 0.5 | -13.6 | . | .
Cc1cccc2c1Sc1ccc(Cl)cc1CC2N1CCNCC1 (stereo not given) | 2.7 | 0.6 | . | 18.8* | . | -3.7 | -2.2
CCCCCCN1C(=O)C(O)=C(C(C)=O)C1c1ccc(Cl)cc1 (stereo not given) | 3.4 | 0.5 | 28.4 | 22.6* | -39.0 | 17.6* | 2.2
COCc1nnc(NC(=O)c2ccc(S(=O)(=O)N(C)c3ccccc3)cc2)o1 | 3.0 | -0.2 | -1.7 | 22.0* | -27.9 | 5.7 | -2.6
O=C(Nc1nnc(C2CC2)s1)c1ccc(Cl)c(S(=O)(=O)N2CCc3ccccc3C2)c1 | 4.5 | -2.0 | 6.4 | 20.5* | -4.7 | 21.3* | -2.5
O=c1[nH]c(C2CCCN(S(=O)(=O)c3cccc(Cl)c3)C2)nc2c1nnn2Cc1ccc2c(c1)OCCO2 (stereo not given) | 1.6 | -1.0 | -3.6 | 23.7* | -41.7 | 10.8 | 0.6
CN(CC1CCCO1)S(=O)(=O)c1ccc(C(=O)Nc2ccccc2F)cc1 (stereo not given) | 2.6 | 0.3 | -7.2 | -2.0 | -17.4 | . | .
O=C(CSc1n[nH]c(=O)[nH]c1=O)Nc1ccc2c(c1)C(=O)c1ccccc1C2=O | -0.4 | 0.6 | 2.2 | 21.1* | 8.4 | 30.8* | -1.0
CCNS(=O)(=O)c1ccc(CCC(=O)NCc2ccc(C)cc2)cc1 | 4.7 | 0.0 | -14.8 | 1.7 | -6.3 | . | .
C#CCOCCOCCOCCNc1nc(N2CCN(C(=O)[C@H](CCCCN)n3cc([C@@H](N)CO)nn3)CC2)nc(N2CCN(C(=O)[C@H](Cc3cc4ccccc4[nH]3)n3cc([C@@H](N)CO)nn3)CC2)n1 | 6.3 | . | . | 0.6 | . | . | .
CC(NS(=O)(=O)OCC(Cl)(Cl)Cl)c1ccc(C(C)(C)C)cc1 (stereo not given) | 7.5 | -0.1 | -1.1 | 19.2* | -10.9 | 2.0 | 2.5
COc1ccc(-c2cc(-c3ccccc3)c(C#N)c(S(C)=O)n2)cc1 (stereo not given) | 2.3 | -4.8 | 0.9 | -1.4 | -30.5 | . | .
O=C(COc1ccccc1)Nc1nnc(-c2ccccc2Cl)o1 | 2.9 | -0.2 | 25.6 | 22.9* | -18.6 | 20.2* | -4.8
Oc1cccc2ccc(/C=C/c3ccccc3Cl)nc12 | 1.0 | 3.3 | 4.1 | 19.4* | -9.1 | 11.1 | -0.5
C=CCOc1ccc(C2/C(=C(\O)c3ccc4c(c3)CC(C)O4)C(=O)C(=O)N2CCN2CCOCC2)cc1OCC (stereo not given) | 3.3 | 0.1 | 0.1 | 3.4 | -59.1 | . | .
SMILES | PP5 primary | HIF act | NS3 helicase inh | PP1 inh | DNA FID counter | PP1 confirm | PP5 inh counter
CCN1CCN(C(=O)CS(=O)(=O)Cc2nc(-c3cccc(OC)c3)oc2C)CC1 | 1.1 | -0.2 | 4.9 | 0.7 | 4.3 | . | .
O=C(NCC(=O)N(c1ccc(F)cc1)C(C(=O)NC1CCCC1)c1cccnc1)c1ccco1 (stereo not given) | -3.9 | 0.1 | 18.2 | 1.1 | -36.0 | . | .
Cc1cccc(NC(=S)NN2CCOCC2)c1C | 1.9 | 0.3 | 1.8 | -1.0 | -2.2 | . | .
CCOc1ccc(/C=C2\SC(=S)N(CCC(=O)N(CCO)c3ccccc3)C2=O)cc1 | 5.2 | -1.7 | -5.3 | 21.9* | -27.5 | 8.2 | 4.0
CCCN(CCC)S(=O)(=O)c1ccc(C(=O)Nc2nnc(CSC)o2)cc1 | -2.2 | -0.3 | 10.6 | 23.7* | -30.6 | 21.7* | -2.3
CC(C)c1ccc(/C=C(/C#N)c2nnc(NC(=O)c3ccccc3)s2)cc1 | -0.4 | 0.4 | -3.1 | -2.0 | 1.7 | . | .
CCN(Cc1ccccc1)S(=O)(=O)c1ccc(C(=O)Nc2nnc(-c3ccccc3OC)o2)cc1 | -1.9 | -8.3 | 4.7 | 30.3* | -5.2 | 30.0* | 1.1
CC1(C)Oc2ccc3ccc(=O)oc3c2[C@@H](O)[C@@H]1O | 3.4 | . | . | -0.4 | . | . | .
Cc1ccc(C(C)C)c(OCc2ccc(C(=O)N/N=C/c3ccc(O)cc3O)cc2)c1 | 1.7 | 2.6 | 1.2 | 25.7* | -11.0 | 34.2* | -2.2
Cc1nc(N/N=C/c2ccccn2)sc1C | 1.7 | . | 9.0 | 2.9 | -3.4 | . | .
COc1ccc(N2CSC3=C(C#N)C(c4cccs4)CC(=O)N3C2)cc1 (stereo not given) | 0.9 | 3.3 | 20.9 | 3.7 | -14.3 | . | .
Cc1ccc(C)c(S(=O)(=O)N2CCC(c3nc4c(nnn4Cc4ccc5c(c4)OCCO5)c(=O)[nH]3)CC2)c1 | 5.4 | -0.6 | 16.6 | 23.6* | -45.4 | 21.8* | -0.1
CC1=C(C(=O)Nc2cccc(C(=O)N3CCN(c4cccc(C(F)(F)F)c4)CC3)c2)SCCO1 | 5.1 | -1.3 | 0.3 | 5.4 | -65.4 | . | .
O=C(O)c1ccc(N=Nc2c(O)ccc3ncccc23)cc1 | 4.1 | -1.4 | 33.2 | 21.0* | -26.8 | 14.3 | 0.4
CCOC(=O)CCNC(=O)N1CCCC(N2CCN(c3ccc(OC)cc3)CC2)C1 (stereo not given) | 1.8 | -1.1 | -20.8 | -1.5 | -7.8 | . | .
CN(CC1CCCO1)S(=O)(=O)c1ccc(C(=O)Nc2nc(-c3ccccn3)cs2)cc1 (stereo not given) | 0.8 | . | -6.4 | 28.6* | -31.1 | 27.8* | -3.2
CCCCC(=O)NC(c1ccccc1Cl)c1ccc2cccnc2c1O (stereo not given) | 3.0 | 128.1* | -4.8 | 27.4* | -26.0 | 19.3* | -3.9
Cc1ccc(S(=O)(=O)N2[C@@H](c3cccc(Cl)c3)C(C(=O)O)=CC[C@H]2c2ccc(Cl)cc2)cc1 | 1.8 | . | . | 18.7* | . | 10.1 | 1.8
CCCCN(CCCC)S(=O)(=O)c1ccc(C(=O)Nc2nnc(CSC)o2)cc1 | -0.1 | -0.2 | -10.3 | 27.3* | -7.8 | 29.3* | 7.2
O=C(COC(=O)/C=C/c1ccccc1)Nc1nnc(-c2ccccc2)o1 | 0.3 | -0.6 | . | 24.4* | . | 30.0* | -3.6
O=C(Nc1nc(-c2ccccn2)cs1)c1ccc(F)c(S(=O)(=O)N2CCOCC2)c1 | 6.8 | . | . | 30.4* | . | 37.1* | 2.4
COc1ccc(C(C[N+](=O)[O-])c2c(C)cc3ccccn23)cc1 (stereo not given) | 3.3 | 0.9 | 1.9 | 13.6 | -11.4 | . | .
CC(C)(CS(=O)(=O)[O-])NC(=O)CC[N+](C)(C)CCO | 4.2 | 0.6 | 21.6 | 70.5* | 3.4 | 55.8* | -3.7
